# Measured values reported in PubChem BioAssay.
# A number with no mark means an inactive call. Inconclusive results are not listed. Active and inactive are the calls of the source.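 How the source made its calls, unless noted: active means RAM network inhibition above 8.4% in each of two replicates, 3 SD over the compound average; inconclusive means above 8.4% inhibition in only one replicate; inactive means 8.4% inhibition or less in each replicate.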
# Legend:
# [1] = S. cerevisiae growth inhibition in permissive medium (OD615), pilot counter-assay for S. cerevisiae lifespan shortening project, permissive growth control (AID 705;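 active means growth inhibition above 25% in both replicates, a cutoff set 3 SD above the mean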); conditions: OD615, 24 h, at 10 µM, stronger effect = higher value
# How it was run: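 Material: engineered DeaD yeast; compound dosing: one dose 10 µM, DMSO 0.25% final; measure: yeast growth inhibition indicated by reduced 24 h OD615; detection: OD615 turbidity read; incubation: cells pre-grown 4 h, then 24 h compound exposure, 30 °C humidified; medium: permissive synthetic complete medium with raffinose and galactose carbon sources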
# [2] = S. cerevisiae growth inhibition in restrictive medium, OD615, pilot screen, restrictive growth control, yeast lifespan reduction project (AID 706;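 active means growth inhibition above a set limit, 3 SD over mean compound inhibition, in both replicates, cut at about 43% in these data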;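 further: modified DeaD lifespan yeast strain shifted to restrictive glucose medium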); conditions: OD615, 48 h, at 10 µM, stronger effect = higher value
# How it was run: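 material = engineered S. cerevisiae DeaD strain | medium = glucose-based CSMM-D restrictive medium | times = 4 h pre-incubation, 48 h exposure at 30 °C | technique = OD615 absorbance reading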
# [3] = doxorubicin toxicity protection in MRP-1 cells – H69AR cells, CellTiter-Glo, duplicate, MRP-1 activator project, pilot screen (AID 807;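 active means viability increase at or above a cutoff of the median across tested compounds plus 3 SD, cut at about 8.5% in these data, passing the limit was not always enough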;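 further: compound pretreatment 18-22 h then 72 h combined with doxorubicin; 0% = doxorubicin alone and 100% = vehicle without doxorubicin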); conditions: H69AR viability with doxorubicin, CellTiter-Glo luminescence; at 10 µM; stronger effect = higher value
# [4] = viability of HCT116 without oncogenic beta-catenin – human colon tumor cells, pilot screen (AID 823;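 active means cell viability at or below a set limit in both duplicate runs, the limit being the all-compound median minus 4 SD, cut at about 23% in these data, passing the limit was not always enough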;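 further: 0% = wells killed by 20 µM Hyamine and 100% = untreated DMSO cell wells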); conditions: HCT116 beta-catenin knockout viability, CellTiter-Glo, 60 h; at 10 µM; stronger effect = lower value
# [5] = RAM pathway blockade in budding yeast – dse1pr::URA3 reporter, 5-FOA selection, pilot screen (AID 869;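 active means inhibition over a set limit, the all-compound mean plus 3 SD, in both replicate runs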;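 further: 0% = DMSO wells with no growth and 100% = 10 µM 1-NA-PP1 with full growth; RAM network block rescues cells from 5-FOA so hits raise OD615 growth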); conditions: S. cerevisiae dse1pr::URA3 5-FOA growth, OD615, 2 d; at 10 µM; stronger effect = higher value; strain carries analog-sensitive mutant Cbk1 kinase
# [6] = RAM signaling pathway blockade in yeast – S. cerevisiae, Pdr1DBD-CYC8 efflux-inhibited sensitized strain, primary screen (AID 1298);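 further: 0% = DMSO untreated cells without growth and 100% = 10 µM 1-NA-PP1 full growth; higher means more yeast growth rescued from 5-FOA killing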; conditions: S. cerevisiae cbk1-as DSE1-URA3 strain, 5-FOA growth OD615, 2 d; at 50 µM; stronger effect = higher value
SMILES,growth inhibition [1],growth inhibition [2],viability increase [3],viability [4],inhibition [5],RAM network inhibition [6]
Cc1ccc(Cl)cc1N1CCN(S(=O)(=O)c2cccc(S(=O)(=O)N3CCCC3)c2)CC1,-4.5%,12%,0.04%,83.5%,2.14%,6.44%
CSc1nc2c(c(=O)n1-c1ccccc1)SCC2,-15.9%,-8.25%,-2.76%,98.3%,0.775%,0.21%
OCCN1CCN(c2ncnc3c2sc2nc(N4CCOCC4)c4c(c23)CCC4)CC1,-16.4%,-3.42%,-7.68%,55.3%,1.13%,2.39%
CC(C)c1nc2sc3c(SCC(=O)NCc4ccco4)ncnc3c2c2c1CCC2,-6.53%,-1.46%,-5.63%,91.7%,1.31%,5.66%
Cc1nc2c3c4c(sc3n3c(SCC(=O)NCc5ccco5)nnc3n2n1)COC(C)(C)C4,-15.2%,3.31%,-6.89%,88.7%,1.85%,5.05%
CCOC(=O)C1CCCN(C(=O)CNC(=O)Cn2ccc3ccccc3c2=O)C1 (stereo not given),-6.4%,-0.325%,-4.65%,104%,0.875%,4.63%
O=C(c1ccco1)N1CCN(C(=O)C2Cc3ccccc3CN2S(=O)(=O)c2ccc(F)cc2)CC1 (stereo not given),-12.6%,-9.61%,-4.67%,97.2%,3.29%,7.28%
Cc1ccc(CNC(=O)CCS(=O)(=O)c2cccc3nonc23)cc1,8.16%,-4.57%,-0.35%,98.8%,1.71%,5.43%
C=CCn1c(CCNC(=O)C(C)(C)C)nc2ccccc21,-10.5%,3.93%,-1.82%,103%,1.94%,3.12%
COC(=O)c1cn(NC(=O)c2cnccn2)c(=O)c2ccccc12,-5.4%,16.9%,2.86%,27.8%,1.15%,-0.31%
CCN(CC)S(=O)(=O)c1cc(Br)ccc1OC,9.34%,-11.1%,-4.03%,94.8%,0.72%,1.97%
CCOC(=O)c1c(NC(=O)c2ccc(Cl)s2)sc(C)c1C,-6.9%,-11.2%,-8.89%,12.6% (active),2.4%,5.6%
Cc1c(Cl)cccc1NC(=O)CCN1CCCC(C)C1 (stereo not given),-12.9%,3.83%,-3.58%,94.7%,2.28%,3.43%
N#Cc1c(N)nc2c(c1-c1ccc3c(c1)OCO3)CCCCCC2,-18%,-4.1%,-5.55%,84.8%,2.68%,6.96%
CCOC(=O)C1=CSC2=NS(=O)(=O)CCN12,3.57%,-2.12%,-2.36%,97.7%,2.31%,-0.32%
CCN(CC)CCOc1c(Br)ccc2c1sc1nc3n(c(=O)c12)CCC3,-1.77%,6.08%,-5.02%,30.4%,0.405%,5.14%
O=C(NCc1nc2ccccc2[nH]1)c1ccc(S(=O)(=O)N2CCOCC2)cc1,-9.52%,-0.75%,-2.83%,85.8%,1.77%,3.06%
Cc1cc(C)n(-c2nnc(C)n2/N=C/c2ccccc2OCc2ccccc2Cl)n1,-4.54%,-6.33%,-5.89%,22.2% (active),1.27%,-2.2%
c1ccc(Nc2nc(N3CCCCC3)nc(N3CCNCC3)n2)cc1,-9.86%,-6.95%,-8.19%,3.71% (active),0.98%,3.63%
O=C(CNC(=O)Cn1ccc2ccccc2c1=O)NCCCN1CCCCCC1,-7.25%,-1.09%,-2.48%,91.2%,-0.25%,4.42%

SMILES,growth inhibition [1],growth inhibition [2],viability increase [3],viability [4],inhibition [5],RAM network inhibition [6]
Cc1nc2nc(SCC(=O)N3CCOCC3)nn2c(C)c1Cc1c(F)cccc1Cl,-2.75%,34%,-6.91%,88.4%,0.35%,3.17%
CCn1cc(C(=O)N2CCN(c3ccccn3)CC2)c2cc(OC)c(OC)cc2c1=O,-18%,-7.93%,-4.32%,104%,0.495%,6.02%
CCCCCn1c(=O)[nH]c2cc(C(=O)NCCCN(CC)CC)ccc2c1=O,-20.8%,-0.04%,-4.48%,47.3%,1.65%,3.74%
COc1ccc(CNC(=O)c2ccc(NC(=O)C3CCCO3)cc2)cc1 (stereo not given),-16.3%,-0.99%,0.75%,98.6%,2.87%,8.83%
Brc1cc(Br)c2ncnc(N3CCCCC3)c2c1,-2.35%,-19.5%,-7.95%,15.9% (active),2.7%,2.58%
Cc1c(NC(=O)CCC2CCCCC2)c(=O)n(-c2ccccc2)n1C,5.74%,3.62%,-0.39%,99.4%,0.965%,3.28%
NC(=O)C1CCN(c2nc(C3CC3)nc3c2nnn3Cc2ccccc2Cl)CC1,-11.9%,-3.43%,-6.11%,84.4%,3.41%,0.99%
COC(=O)c1ccc(NCC(=O)c2ccccc2)cc1,-7.25%,-4.05%,-4.87%,99.3%,1.83%,3.96%
Cn1c(Cn2c(=O)sc3ccccc32)nnc1SCc1ccc(F)cc1,-7.12%,-5.41%,-4.85%,23.7% (active),2.8%,16.2% (active)
O=C1CC(N2CCN(Cc3ccc4c(c3)OCO4)CC2)C(=O)N1Cc1ccc(N2CCCC2=O)cc1 (stereo not given),-28.2%,-0.61%,-1.61%,90.3%,2.29%,7.63%
COc1cc2[nH]c(=O)n(CCC(=O)N3CCN(c4cccc(C)c4C)CC3)c(=O)c2cc1OC,2.25%,-5.83%,-5.18%,84.2%,0.615%,5.67%
NCCOc1ccccc1-c1ccccc1,-17.6%,-14.4%,-3%,87.2%,2.3%,2.4%
O=C(NCc1cccs1)C1CCCN(S(=O)(=O)c2ccc3c(c2)OCO3)C1 (stereo not given),-20.3%,-1.21%,-3.16%,90.8%,1.46%,3.17%
Cc1ccc(-c2nc(=S)c3c(n2Cc2ccco2)CC(C)(C)OC3)cc1,-13.2%,2.99%,-2.16%,69.2%,-0.945%,3.44%
Cc1ccnc(Sc2nc3c(c(=O)[nH]c(=O)n3C)n2CCCc2ccccc2)n1,-17.7%,2.31%,-2.18%,91.8%,1.6%,1.4%
COc1cc(OC)cc(C(=O)Nc2cc(NC(=O)c3ccco3)ccc2OC)c1,-15.4%,3.21%,-5.63%,88.8%,1.21%,2.66%
O=C(Nc1cccc(Cl)c1Cl)c1ccncc1,-9.8%,-0.975%,-0.14%,103%,1.85%,4.88%
CC(C)CC(NC(=O)C1CCC(C)CC1)C(=O)Nc1ccccn1 (stereo not given),-11.7%,2.61%,-1.42%,92.9%,0.5%,3.07%
Cc1cccc(N2CCN(C(=O)c3ccc(NC(=O)C4CCCO4)cc3)CC2C)c1 (stereo not given),-10.9%,6.01%,-2.33%,105%,1.11%,4.83%
COCC(=O)NCc1nc2ccccc2[nH]1,-12.6%,-0.605%,-1.85%,105%,1.76%,2.13%
